Screens (PubChem)
CHOP inh: inhibitors of CHOP promoter induction, primary screen, cell-based, unfolded protein response, luciferase reporter | inhibition, % at 10 µM | CHO-K1 CHOP-promoter luciferase, tunicamycin-induced, 15-18 h | 220,000 compounds, 3.8% hits;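 active = compounds that reduced the stress-induced luciferase reporter signal by more than about 70% of percent inhibition, limit read from the data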;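 also: 0% = tunicamycin plus vehicle and 100% = wells without tunicamycin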
UPR XBP1 act: activators of adaptive XBP1 UPR arm, primary screen, cell-based, CHO-XBP1 luciferase reporter, luminescence, uHTS. IRE1-XBP1 UPR activation; percent of tunicamycin response, DMSO as zero. activation, % at 20 µM. 330,000 compounds, 0.33% hits. AID 463104, 2010;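 active = versus positive control, 20 µM dose yields 30% or more activation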;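 also: 100% = tunicamycin at 10 µg/mL and 0% = DMSO only wells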
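Signal: luciferase luminescence; Assay system: CHO-XBP1 luciferase reporter cells; Amount: one thousand reporter cells per well; Dosing: 20 µM single concentration, DMSO 1%; Benchmarks: high control tunicamycin 10 µg/mL final, low control DMSO vehicle only; Schedule: 6 h compound exposure at 37 °C, 5% CO2; Evaluation: percent activation relative to tunicamycin reference.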
UPR CHOP act: activators of apoptotic CHOP UPR arm, primary screen, cell-based, CHO-CHOP luciferase reporter, luminescence, uHTS; UPR activation; percent of tunicamycin response over DMSO baseline; activation, % at 10 µM; 330,000 compounds, 0.34% hits;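 active = at 10 µM dose, activation of 40% or more, normalized to positive control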;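 also: 100% = tunicamycin at 10 µg/mL and 0% = DMSO alone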
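measured by = luciferase luminescence | assay system = CHO-CHOP cells, stable luciferase reporter of PERK-eIF2a-CHOP signalling | amount = 500 reporter cells seeded per well | timing = 6 h compound exposure at 37 °C after overnight seeding | controls = positive tunicamycin 10 µg/mL, negative DMSO alone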
Lmaj promast: Leishmania major promastigote growth inhibition, primary screen; Leishmania major promastigotes, resazurin fluorescence viability; 200,000 compounds, 9% hits; inhibition, % at 10 µM; in the data active = inhibition above about 50%;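 also: promastigotes grown with compound for 44 hours at 28 °C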
T cruzi inh: inhibitors of intracellular T. cruzi growth, primary screen, luminescence, NIH3T3 host cells; inhibition, % (test concentration not listed); AID 1885, 2009; T. cruzi beta-gal in NIH3T3, 90 h; 300,000 compounds, 1.4% hits;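 active = mean inhibition across valid replicates above about 55%, limit read from the data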;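 also: signal also drops with host cell toxicity which is not excluded here; 0% = plate median of DMSO wells and 100% = zero luminescence signal; higher percent means less beta-gal luminescence so fewer parasites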
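Assay system: NIH/3T3 host cells with β-galactosidase reporter T. cruzi; input: 5,000 host fibroblasts per well; compound: single 50 nL compound addition per well in DMSO; timing: ≥90 h infection period, 3 h prior cell attachment; measured by: GalScreen β-gal luminescence, detergent lysis, 60 min; evaluation: percent inhibition of parasite-derived β-gal signal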
Dynein transport: inhibitors of GR-EGFP nuclear translocation, primary screen, dynein cargo transport inhibitor project, imaging, high-content, 3617.4 mouse cells | AID 1381, 2008 | 220,000 compounds, 0.47% hits | test concentration mostly 20 µM; stimulated with dexamethasone, 1 µM; hits give low values | z-score, hits read low;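 active = plate z-score of nuclear minus cytoplasmic receptor signal below a set negative limit, without overly bright fluorescence or cell loss, cut at about -3.5 in these data, passing the limit was not always enough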;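 also: z-score of nuclear minus cytoplasmic ring GR-EGFP intensity difference per well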
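Also added – dexamethasone, 1.0 µM final · Buffer or medium – tet-free, stripped-serum medium · Schedule – induction 48 h, compound 1 h, agonist 30 min · Detection – formaldehyde fixation, Hoechst nuclear stain, 10x automated fluorescence imaging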
* marks the source's active call; other numbers are inactive results; · = no result given. This excerpt belongs to a sample that is enriched for hits.

SMILES	CHOP inh	UPR XBP1 act	UPR CHOP act	Lmaj promast	T cruzi inh	Dynein transport
CCCc1nc(SCC(=O)c2ccccc2)c2c(=O)n(C)c(=O)n(C)c2n1	74*	-2	1	19	33	-0.76
Cc1ccc(NC2CCCN(C(=O)c3cc4ncccn4n3)C2)cc1C (stereo not drawn)	·	-1	0	·	3	·
O=[N+]([O-])C(/C=C(/Cl)[N+](=O)[O-])=C(N1CCCCC1)N1CCCCC1	4	-4	-1	·	55*	-0.41
Cc1cc(C)nc(NCc2ccc(Cl)cc2)n1	·	-4	2	·	-2	·
Cc1ccc(C)c(NS(=O)(=O)c2cc(C(=O)Nc3cccc(N(C)S(C)(=O)=O)c3)ccc2C)c1	14	-2	1	90*	18	-0.42
COc1ccccc1CNCC(O)(c1ccc(F)cc1)c1ccc(F)cc1	·	-1	0	·	31	·
OC(CNc1nc(-c2cccnc2)nc2ccccc12)c1ccccc1 (stereo not drawn)	·	4	4	·	43	·
COc1ccc(-c2c(C#N)c(SCC(=O)c3cc4ccccc4oc3=O)nc(C)c2C(=O)Nc2ccccc2)cc1	41	-4	2	-6	-5	-0.42
Cc1ccc(CN(C)C(=O)c2cc(COc3cccc(C(F)(F)F)c3)on2)o1	·	-9	2	·	4	·
Cc1ccc(OCCn2c(CCCO)nc3ccccc32)cc1	-1	3	2	54*	-1	3.3
CCn1c(=O)c(C(=O)CN2c3ccccc3CC2C)c(N)n(Cc2ccccc2)c1=O (stereo not drawn)	87*	-3	-3	16	2	-0.71
O=C(Nc1ccc(-c2csc(Nc3ccc(Cl)cc3)n2)cc1)c1cccc(C(F)(F)F)c1	49	5	3	·	68*	-0.77
CCc1ccc2c(Cl)c(C(=O)N/N=C/c3c[nH]c4ccccc34)sc2c1	71*	-3	5	42	12	-0.29
COc1ccc(CCNC(=O)c2nnn(-c3ccccc3OC)c2N)cc1OC	25	1	2	-3	-16	0.029
O=C(Cn1cc(C(F)(F)F)cc(Cl)c1=O)Nc1cccc(Cl)c1	-9	-6	3	-2	-6	0.98
O=C1N/C(=C/c2ccc(N3CCOCC3)cc2)C(=O)N1Cc1ccc(F)cc1	20	0	3	-2	8	-0.19
O=C1/C(=N\S(=O)(=O)c2cccs2)C([n+]2ccc(CCCc3ccccc3)cc2)=C([O-])c2ccccc21	95*	-8	17	·	28	0.12
CCCc1ccc2oc(C(=O)N3CCN(C4CCS(=O)(=O)C4)CC3)c(C)c2c1 (stereo not drawn)	·	-1	6	·	-22	·
Cn1c(=O)[nH]c(Nc2ccccc2)c([N+](=O)[O-])c1=O	1	-1	0	-5	5	0.16
OCC1(Cc2ccc(Cl)cc2)CCN(CCCc2ccccc2)CC1	10	-2	1	95*	49	-0.59
COc1ccc(CCC2(C)NC(=O)N(C(C)C(=O)N3c4ccccc4CC3C)C2=O)cc1 (stereo not drawn)	·	-3	2	·	·	·
CCOc1ccc(-n2cc(C(=O)Nc3cccc(OC)c3)c3cc(OC)c(OC)cc3c2=O)cc1	45	0	1	66*	41	1.2
Cc1ccc2cccc(S(=O)(=O)Nc3ccc4c(c3)OCO4)c2n1	34	-1	1	96*	-1	0.064
O=S(=O)(NCCOCC(F)(F)C(F)F)c1ccc2oc3ccccc3c2c1	85*	-2	-2	-4	-15	-0.34
Cc1ccc(C(CNC(=O)C(=O)Nc2ccc3c(c2)OCCO3)N2CCN(C)CC2)cc1 (stereo not drawn)	·	-1	0	·	9	·
SMILES	CHOP inh	UPR XBP1 act	UPR CHOP act	Lmaj promast	T cruzi inh	Dynein transport
COC(=O)c1cn(C(=O)c2cc(Cl)ccc2Cl)c2ccccc12	·	-3	2	·	-7	·
O=C(COC(=O)C1CCN(S(=O)(=O)c2cccs2)CC1)NCc1ccc(F)cc1	14	-2	-2	·	7	-0.47
Cc1ccc(NC(=O)c2ccccc2OCc2ccc([N+](=O)[O-])cc2)nc1	18	0	-2	-8	12	-0.11
O=C(Nc1ccc2c(c1)OCO2)C1CCN(Cc2cnn(-c3ccccc3)c2-n2cccc2)CC1	68	-3	-1	98*	44	0.95
CCn1c(SCC(=O)Nc2sc3c(c2C#N)CCC(C(C)(C)C)C3)nnc1-c1ccco1 (stereo not drawn)	78*	-2	0	-7	-1	1.2
COc1ccc(S(=O)(=O)n2nc(-c3ccc(Cl)cc3)cc2N)cc1	38	-3	-1	·	-2	1.8
